High-throughput results as filed in PubChem BioAssay.
The sample as a whole holds a higher share of hits than the screen did.
T cruzi HTS – intracellular Trypanosoma cruzi inhibition; activity score (inhibition), % at 5.01 µM; intracellular Trypanosoma cruzi in host cells, plate reader; AID 651903; actives 4.9% (n = 22,000); in the data active means activity score above about 55%; inconclusive means no clear call, values can overlap the other calls;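 further: parasites and compound incubated about four days before reading; 0% = median of neutral control wells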
INS-1E rescue – INS-1E beta cell protection from cytokine death. INS-1E cytokine-induced death, ATP luminescence, 48 h; normalised: neutral wells 0, positive control 100. AID 488910. actives 0.1% (n = 20,000). protection from cytokine-induced ATP loss, % at 10 µM;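 active means mean replicate protection from cytokine-induced ATP loss at least 50% and at least 75% of replicates each reaching 50%; inconclusive means meets only one of the two criteria, mean or replicate share; inactive means fails both the mean and replicate share criteria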
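assay system = INS-1E rat insulinoma cells | amount = 8000 cells per well | medium = phenol-red-free RPMI with 5% fetal bovine serum | doses = one compound concentration, pin transfer | timing = 48 h cytokine plus compound treatment, 10 min reagent incubation | also added = IL-1β, TNF-α and IFN-γ cytokine mix | signal = CellTiter-Glo luminescence measuring cellular ATP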
A1 apoptosis 2 – blocks A1, raising caspase activity. AID 2465. 24,000 tested, under 10 active. caspase activation, % (concentration not given with the values). MEF A1-2A-BIM cells, caspase-Glo luminescence, 3 h; percent of clofoctol response, DMSO zero; in the data active means caspase activation above about 5.9%; inconclusive means no clear call, values can overlap the other calls; inactive means below about 2.2%
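Test system – A1-2A-BIM-expressing MEF cells · Input – 2500 cells/well · Medium – RPMI-1640 growth medium with 10% FBS · Compound dosing – 50 nL pinned compound · Timing – 3 h compound exposure at 37 °C · Technique – Caspase-Glo luminescence (DEVD substrate) · Evaluation – Caspase-3/7 activity from luminescence increase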
An asterisk follows results filed as active; ? = inconclusive; nt = no result given.

SMILES	T cruzi HTS	INS-1E rescue	A1 apoptosis 2
C[C@@H]1CN([C@@H](C)CO)C(=O)Cc2cc(NC(=O)Nc3ccc(C(F)(F)F)cc3)ccc2O[C@H]1CN(C)Cc1ccc(C(F)(F)F)cc1	nt	nt	0.2
O=C(N/N=C/c1ccc(O)c(F)c1)c1ccccn1	-8.0	-12.4	-12.7
C[C@@H]1CN([C@@H](C)CO)C(=O)Cc2cc(NC(=O)Cc3ccccc3)ccc2O[C@@H]1CN(C)Cc1ccccc1	0.6	-0.3	nt
C[C@@H]1CN([C@H](C)CO)C(=O)c2cccc(NC(=O)C3CCCCC3)c2O[C@H]1CN(C)Cc1ccc(Oc2ccccc2)cc1	69.1*	-26.7	-1.4
O=C(O)CCCCCCC(=O)N/N=C/c1ccc[nH]1	-36.4	-1.8	nt
COc1ccc(S(=O)(=O)N[C@@H]2CCCN(Cc3cccc(OCCO)c3)C2)cc1	nt	nt	0.0
C[C@H]1CN([C@@H](C)CO)C(=O)Cc2cc(NC(=O)NC3CCCCC3)ccc2O[C@H]1CN(C)Cc1ccc(C(=O)Nc2ccccc2N)cc1	67.3*	3.3	-1.5
C[C@@H]1CN([C@H](C)CO)C(=O)c2cccc(NC(=O)c3ccncc3)c2O[C@H]1CN(C)Cc1ccc(Cl)c(Cl)c1	75.9*	0.8	-0.7
CC(C)=CCC[C@@H](C)C/C=N/NC(=O)CCCCCC(=O)NO	nt	nt	0.0
CC(/C=C/C(=O)NO)=C\c1cccc(OCc2ccc(COc3ccc4ccncc4c3)cc2)c1	nt	nt	-0.4
Cc1ccc(S(=O)(=O)N(C)C[C@H]2Oc3ccc(NS(=O)(=O)c4cn(C)cn4)cc3C(=O)N([C@@H](C)CO)C[C@H]2C)cc1	0.1	2.5	-0.8
C[C@H](CO)N1C[C@H](C)[C@H](CN(C)Cc2ccc(Cl)c(Cl)c2)Oc2c(NC(=O)Nc3ccc4c(c3)OCO4)cccc2C1=O	81.9*	-22.8	nt
O=C(NO)c1ccc(C(=O)N/N=C/c2ccccc2OCCO)cc1	-6.6	8.2	1.3
C[C@@H]1CN([C@@H](C)CO)C(=O)c2cccc(NC(=O)Nc3ccc(C(F)(F)F)cc3)c2O[C@H]1CN(C)C(=O)Nc1ccc(C(F)(F)F)cc1	72.2*	-95.5	-2.0
O=C(NO)c1cccc(C(=O)N/N=C/c2c(O)cc(O)cc2O)c1	-5.1	-5.0	1.6
O=C(CCCCC(=O)N/N=C/c1ccccn1)NO	-8.5	2.9	nt
COc1ccc(NC(=O)Nc2ccc3c(c2)C(=O)N([C@H](C)CO)C[C@H](C)[C@H](CN(C)Cc2ccc(Cl)c(Cl)c2)OCCCC[C@H](C)O3)cc1	nt	nt	-1.5
C[C@@H]1CN([C@@H](C)CO)C(=O)c2cccc(NC(=O)Nc3ccc(C(F)(F)F)cc3)c2O[C@H]1CN(C)C(=O)NC1CCCCC1	-9.4	-7.2	-0.6
C[C@@H]1CCCCO[C@H](CN(C)S(=O)(=O)c2ccc(F)cc2)[C@@H](C)CN([C@H](C)CO)C(=O)c2cc(NC(=O)Nc3ccc(F)cc3)ccc2O1	13.7	-7.1	0.3
O=C(O)CCCCCCC(=O)N/N=C/c1ccc(CO)o1	-13.4	2.2	1.3
C[C@H](CO)N1C[C@H](C)[C@@H](CN(C)Cc2ccc3c(c2)OCO3)Oc2c(NC(=O)CCCCCC(=O)Nc3ccccc3N)cccc2C1=O	72.7*	11.8	-0.2
C[C@H](CO)N1C[C@H](C)[C@H](CN(C)S(=O)(=O)c2ccc(F)cc2)Oc2ccc(NC(=O)Nc3ccc(C(F)(F)F)cc3)cc2C1=O	14.4	nt	-1.6
C[C@@H]1CN([C@@H](C)CO)C(=O)c2cc(NC(=O)CCCCCC(=O)Nc3ccccc3N)ccc2O[C@@H]1CN(C)Cc1ccc2c(c1)OCO2	-6.5	-1.1	1.1
Cc1noc(C)c1S(=O)(=O)Nc1ccc2c(c1)C(=O)N([C@@H](C)CO)C[C@@H](C)[C@@H](CN(C)Cc1ccc(Cl)c(Cl)c1)O2	50.2	-3.6	nt
C[C@@H]1CN([C@@H](C)CO)C(=O)Cc2cc(NS(=O)(=O)c3ccccc3)ccc2O[C@@H]1CN(C)S(=O)(=O)c1ccc(Cl)cc1	67.0*	-6.4	0.3
SMILES	T cruzi HTS	INS-1E rescue	A1 apoptosis 2
O=C(N/N=C/c1cccc2ccccc12)c1ccccn1	-16.4	3.6	-6.0
C[C@H]1CN([C@@H](C)CO)C(=O)c2cccc(NC(=O)c3nc4ccccc4s3)c2O[C@@H]1CN(C)S(=O)(=O)c1cccs1	25.0	-7.7	1.4
O=C(NO)c1ccc(C(=O)N/N=C/c2ccc(Br)s2)cc1	-11.1	17.9	nt
Cc1noc(C)c1S(=O)(=O)Nc1ccc2c(c1)CC(=O)N([C@@H](C)CO)C[C@@H](C)[C@@H](CN(C)Cc1ccc(Cl)c(Cl)c1)O2	61.2*	-9.0	nt
C[C@H]1CN([C@@H](C)CO)C(=O)c2cc(NC(=O)Nc3cccc4ccccc34)ccc2O[C@H]1CN(C)S(=O)(=O)c1ccc(F)cc1	64.8*	-14.9	nt
C[C@H](CO)N1C[C@H](C)[C@H](CN(C)Cc2ccc(Cl)c(Cl)c2)Oc2ccc(NS(=O)(=O)c3ccccc3)cc2CC1=O	37.5	-5.2	0.3
COc1ccc(CN(C)C[C@@H]2Oc3ccc(NC(=O)Cc4ccccc4)cc3CC(=O)N([C@@H](C)CO)C[C@@H]2C)cc1	66.9*	-4.0	0.0
C[C@H](CO)N1C[C@H](C)[C@H](CN(C)Cc2ccc(Oc3ccccc3)cc2)Oc2c(NC(=O)c3nc4ccccc4s3)cccc2C1=O	59.2*	-30.8	-0.4
C[C@H]1CN([C@@H](C)CO)C(=O)Cc2cc(NC(=O)Nc3ccc(C(F)(F)F)cc3)ccc2O[C@H]1CN(C)Cc1ccc(C(F)(F)F)cc1	82.2*	-90.2	nt
COc1ccc(S(=O)(=O)Nc2ccc3c(c2)CC(=O)N([C@@H](C)CO)C[C@@H](C)[C@@H](CN(C)S(=O)(=O)c2ccc(C)cc2)O3)cc1	63.1*	7.0	nt
C[C@H](CO)N1C[C@H](C)[C@H](CN(C)Cc2ccc(C(=O)O)cc2)Oc2c(NC(=O)c3ccncc3)cccc2C1=O	-26.8	7.6	-0.8
O=C(CCCCCCC(=O)N/N=C/c1ccc(CO)o1)NO	-3.1	51.6*	nt
COc1ccc(CN(C)C[C@@H]2Oc3c(NC(=O)c4nc5ccccc5s4)cccc3C(=O)N([C@@H](C)CO)C[C@H]2C)cc1	46.9	-15.2	-0.7
C[C@@H]1CN([C@H](C)CO)C(=O)Cc2cc(NS(=O)(=O)c3ccccc3)ccc2O[C@H]1CN(C)Cc1ccc(Cl)c(Cl)c1	73.1*	-9.8	-1.0
O=C(CCCCC(=O)N/N=C/c1cccs1)NO	15.5	6.5	nt
COCCOC(=O)N1C(=O)[C@@]2(c3ccccc31)[C@H](c1ccc(OCCO)cc1)N1[C@H](c3ccccc3)[C@H](c3ccccc3)OC(=O)[C@H]1[C@@H]2C(=O)Nc1nc2ccccc2s1	nt	nt	-0.8
N#Cc1ccc(/C=N/NC(=O)CCCCCC(=O)NO)cc1	nt	nt	-0.6
C[C@H]1CN([C@@H](C)CO)C(=O)c2cccc(NC(=O)CCCCCC(=O)Nc3ccccc3N)c2O[C@@H]1CN(C)Cc1ccc2c(c1)OCO2	72.3*	18.8	nt
CC1(C)COC(CCC/C=N/NC(=O)CCCCCCC(=O)O)OC1	-27.3	1.0	nt
C[C@@H]1CN([C@H](C)CO)C(=O)Cc2cc(NC(=O)Cc3ccccc3)ccc2O[C@H]1CN(C)Cc1ccc2c(c1)OCO2	34.2	3.0	nt
C[C@H]1CN([C@@H](C)CO)C(=O)Cc2cc(NC(=O)Nc3ccccc3)ccc2O[C@@H]1CN(C)Cc1ccc(Oc2ccccc2)cc1	49.2	-26.0	nt
